Source: ChEMBL document CHEMBL3046131, “Synthesis and quantitative structure-activity relationship (QSAR) study of novel isoxazoline and oxime derivatives of podophyllotoxin as insecticidal agents” (2012)

Experiments:
Format in all cases: functional
Mythimna separata [1] = assay: Insecticidal activity against pre-third-instar larvae of Mythimna separata (Oriental armyworm) in wheat leaves at 1 mg/mL after 33 days by leaf-dipping method; conditions: 792 h
Method in brief: (§1)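 Compounds dissolved in acetone at 1 mg/mL. Fresh wheat leaves dipped 3 s, then dried at room conditions. Acetone-only leaves served as blank control and toosendanin as positive control. Ten larvae per dish fed treated leaves, replenished when consumed, for 48 h. Untreated fresh leaves were then given until adult emergence. Held at 25 ± 2 °C, 65−80% RH, 12 h/12 h light/dark. Activity calculated by formula.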

Mythimna separata [2] = assay: Insecticidal activity against pre-third-instar larvae of Mythimna separata (Oriental armyworm) in wheat leaves at 1 mg/mL after 20 days by leaf-dipping method; conditions: 480 h; method in brief: as §1
Mythimna separata [3] = assay: Insecticidal activity against pre-third-instar larvae of Mythimna separata (Oriental armyworm) in wheat leaves at 1 mg/mL after 5 days by leaf-dipping method; conditions: 120 h; method in brief: as §1

| Structure (SMILES) | mortality at 1000 µg/mL (Mythimna separata [1]) [%] | mortality at 1000 µg/mL (Mythimna separata [2]) [%] | mortality at 1000 µg/mL (Mythimna separata [3]) [%] |
| --- | --- | --- | --- |
| CCCCNC(=O)[C@@H]1[C@H](c2cc(OC)c(OC)c(OC)c2)c2cc3c(cc2C2=NOC[C@H]21)OCO3 | 10.3 | 0 | 0 |
| COc1cc([C@@H]2c3cc4c(cc3/C(=N\O)[C@H]3COC(=O)[C@H]23)OCO4)cc(OC)c1OC | 34.5 | 24.1 | 10 |
| COC(=O)[C@@H]1[C@H](c2cc(OC)c(OC)c(OC)c2)c2cc3c(cc2C2=NOC[C@H]21)OCO3 | 41.4 | 31 | 23.3 |
| CCOC(=O)[C@@H]1[C@H](c2cc(OC)c(OC)c(OC)c2)c2cc3c(cc2C2=NOC[C@H]21)OCO3 | 44.8 | 31 | 20 |
| CCCCOC(=O)[C@@H]1[C@H](c2cc(OC)c(OC)c(OC)c2)c2cc3c(cc2C2=NOC[C@H]21)OCO3 | 58.6 | 34.5 | 23.3 |
| CCCCCCCCOC(=O)[C@@H]1[C@H](c2cc(OC)c(OC)c(OC)c2)c2cc3c(cc2C2=NOC[C@H]21)OCO3 | 37.9 | 34.5 | 30 |
| COc1cc([C@@H]2c3cc4c(cc3C3=NOC[C@H]3[C@@H]2C(=O)OCCc2ccccc2)OCO4)cc(OC)c1OC | 41.4 | 27.6 | 20 |
| COc1cc([C@@H]2c3cc4c(cc3C3=NOC[C@H]3[C@@H]2C(=O)OCc2ccccc2)OCO4)cc(OC)c1OC | 37.9 | 31 | 23.3 |
| COc1ccc(COC(=O)[C@@H]2[C@H](c3cc(OC)c(OC)c(OC)c3)c3cc4c(cc3C3=NOC[C@H]32)OCO4)cc1 | 44.8 | 37.9 | 26.7 |
| COc1cc([C@@H]2c3cc4c(cc3C3=NOC[C@H]3[C@@H]2C(=O)OCc2cccc(F)c2)OCO4)cc(OC)c1OC | 34.5 | 34.5 | 23.3 |
| COc1cc([C@@H]2c3cc4c(cc3C3=NOC[C@H]3[C@@H]2C(=O)OCc2ccc([N+](=O)[O-])cc2)OCO4)cc(OC)c1OC | 27.6 | 24.1 | 23.3 |
| COc1cc([C@@H]2c3cc4c(cc3C3=NOC[C@H]3[C@@H]2COC=O)OCO4)cc(OC)c1OC | 24.1 | 10.3 | 0 |
| CCCC(=O)OC[C@@H]1[C@H](c2cc(OC)c(OC)c(OC)c2)c2cc3c(cc2C2=NOC[C@H]21)OCO3 | 34.5 | 13.8 | 6.7 |
| CCCCCCCC(=O)OC[C@@H]1[C@H](c2cc(OC)c(OC)c(OC)c2)c2cc3c(cc2C2=NOC[C@H]21)OCO3 | 17.2 | 6.9 | 0 |
| COc1cc([C@@H]2c3cc4c(cc3C3=NOC[C@H]3[C@@H]2COC(=O)Cc2ccccc2)OCO4)cc(OC)c1OC | 20.7 | 6.9 | 6.7 |
| COc1cc([C@@H]2c3cc4c(cc3C3=NOC[C@H]3[C@@H]2COC(=O)c2ccccc2)OCO4)cc(OC)c1OC | 41.4 | 27.6 | 26.7 |
| COc1ccc(C(=O)OC[C@@H]2[C@H](c3cc(OC)c(OC)c(OC)c3)c3cc4c(cc3C3=NOC[C@H]32)OCO4)cc1 | 37.9 | 13.8 | 6.7 |
| COc1cc([C@@H]2c3cc4c(cc3C3=NOC[C@H]3[C@@H]2COC(=O)c2cccc(F)c2)OCO4)cc(OC)c1OC | 55.2 | 34.5 | 23.3 |

| Structure (SMILES) | mortality at 1000 µg/mL (Mythimna separata [1]) [%] | mortality at 1000 µg/mL (Mythimna separata [2]) [%] | mortality at 1000 µg/mL (Mythimna separata [3]) [%] |
| --- | --- | --- | --- |
| COc1cc([C@@H]2c3cc4c(cc3C3=NOC[C@H]3[C@@H]2COC(=O)c2ccc([N+](=O)[O-])cc2)OCO4)cc(OC)c1OC | 58.6 | 37.9 | 26.7 |
| COc1cc([C@@H]2c3cc4c(cc3/C(=N/OS(=O)(=O)c3ccc(C)cc3)[C@H]3COC(=O)[C@@H]23)OCO4)cc(OC)c1OC | 44.8 | 34.5 | 20 |
| CCc1ccc(S(=O)(=O)O/N=C2/c3cc4c(cc3[C@@H](c3cc(OC)c(OC)c(OC)c3)[C@@H]3C(=O)OC[C@H]23)OCO4)cc1 | 27.6 | 17.2 | 3.3 |
| COc1ccc(S(=O)(=O)O/N=C2/c3cc4c(cc3[C@@H](c3cc(OC)c(OC)c(OC)c3)[C@@H]3C(=O)OC[C@H]23)OCO4)cc1 | 24.1 | 3.5 | 0 |
| COc1cc([C@@H]2c3cc4c(cc3/C(=N/OS(=O)(=O)c3ccc(Cl)cc3)[C@H]3COC(=O)[C@@H]23)OCO4)cc(OC)c1OC | 55.2 | 37.9 | 26.7 |
| COc1cc([C@@H]2c3cc4c(cc3/C(=N/OS(=O)(=O)c3ccc(Br)cc3)[C@H]3COC(=O)[C@@H]23)OCO4)cc(OC)c1OC | 27.6 | 10.3 | 0 |
| COc1cc([C@@H]2c3cc4c(cc3/C(=N/OS(=O)(=O)c3cccc([N+](=O)[O-])c3)[C@H]3COC(=O)[C@@H]23)OCO4)cc(OC)c1OC | 13.8 | 3.5 | 0 |
| COc1cc([C@@H]2c3cc4c(cc3/C(=N/OS(=O)(=O)c3ccc(Cl)c([N+](=O)[O-])c3)[C@H]3COC(=O)[C@@H]23)OCO4)cc(OC)c1OC | 13.8 | 3.5 | 0 |
| COc1cc([C@@H]2c3cc4c(cc3/C(=N/OS(C)(=O)=O)[C@H]3COC(=O)[C@@H]23)OCO4)cc(OC)c1OC | 24.1 | 17.2 | 0 |
| COc1cc([C@@H]2c3cc4c(cc3/C(=N/O)[C@H]3COC(=O)[C@@H]23)OCO4)cc(OC)c1OC | 17.2 | 6.9 | 0 |
| COc1cc([C@@H]2c3cc4c(cc3/C(=N/OS(=O)(=O)c3ccccc3)[C@H]3COC(=O)[C@@H]23)OCO4)cc(OC)c1OC | 24.1 | 6.9 | 0 |
| COc1cc([C@@H]2c3cc4c(cc3C3=NOC[C@H]3[C@@H]2C(=O)O)OCO4)cc(OC)c1OC | 41.4 | 31 | 20 |
| COc1cc([C@@H]2c3cc4c(cc3C3=NOC[C@H]3[C@@H]2CO)OCO4)cc(OC)c1OC [ISOXAZOLOPODOPHYLLOL] | 37.9 | 20.7 | 20 |
| COc1cc([C@@H]2c3cc4c(cc3C(=O)[C@H]3COC(=O)[C@@H]23)OCO4)cc(OC)c1OC [PICROPODOPHYLLONE] | 27.6 | 20.7 |  |
| COc1cc([C@@H]2c3cc4c(cc3[C@H](O)[C@H]3COC(=O)[C@H]23)OCO4)cc(OC)c1OC [PODOFILOX] | 37.9 | 10.3 | 3.3 |
| COc1cc([C@@H]2c3cc4c(cc3C(=O)[C@H]3COC(=O)[C@H]23)OCO4)cc(OC)c1OC [PODOPHYLLOTOXONE] | 17.2 | 3.5 | 6.7 |
| CC(=O)O[C@@H]1C[C@H](O)[C@@]23CO[C@@H](O)[C@]1(C)[C@@H]2C[C@@H](O)[C@]1(C)[C@@H]3C(=O)[C@H](OC(C)=O)[C@@]2(C)[C@H](c3ccoc3)C[C@H]3O[C@]321 [TOOSENDANIN] | 44.8 | 13.8 | 6.7 |
